Measured values reported in ChEMBL document CHEMBL1157592, “Design, synthesis and antimicrobial properties of non-hemolytic cationic alpha-cyclopeptoids” (Bioorg Med Chem, 2010).
≈ marks a conversion by molar mass, not a printed value. Each block holds one compound with its values, some of them ahead of it. Calls of active or inactive are those of the source. No cut-off for these calls is given here. Square brackets hold non-standard residues; d marks the D form. Peptide text beside a SMILES is read from it. Nphe = O=C(O)CNCc1ccccc1; Nlys = NCCCCNCC(=O)O

Assays:
[1] = system: Salmonella typhimurium; experiment: Antimicrobial activity against Salmonella Typhimurium ATCC 14028 after 18 hrs by broth microdilution method; assay type: functional, Salmonella enterica subsp. enterica serovar Typhimurium; conditions: Salmonella enterica, ATCC 14028, 18 h
Method in brief: (§1)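 Strains grown at 37 °C in Mueller–Hinton broth and tested in logarithmic phase. Twofold serial dilutions made in MH broth, inoculum ~2.5 × 10⁵ cells/mL, incubated overnight (18 h) at 37 °C. MIC is the lowest concentration giving complete inhibition of visible growth, following NCCLS broth microdilution guidelines.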

[2] = system: Candida albicans; experiment: Antimicrobial activity against Candida albicans ATCC 90029 after 48 hrs by broth microdilution method; assay type: functional; conditions: ATCC 90029, 48 h
Method in brief: (§2)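 Fungi grown on Sabouraud agar at 30 °C for 48 h, suspended in PBS, turbidity read at 600 nm and adjusted in RPMI-1640. Twofold serial dilutions made in RPMI-1640, inoculum ~5 × 10⁴ cells/mL, incubated 30 °C for 48 h. MIC is the lowest concentration giving complete inhibition of visible growth, following NCCLS broth microdilution guidelines.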

[3] = system: Staphylococcus aureus; experiment: Antimicrobial activity against Staphylococcus aureus ATCC 25923 after 18 hrs by broth microdilution method; assay type: functional; conditions: ATCC 25923, 18 h; method in brief: as §1
[4] = system: Escherichia coli; experiment: Antimicrobial activity against Escherichia coli ATCC 25922 after 18 hrs by broth microdilution method; assay type: functional; conditions: ATCC 25922, 18 h; method in brief: as §1
[5] = system: Cryptococcus neoformans; experiment: Antimicrobial activity against Cryptococcus neoformans ATCC 90112 after 48 hrs by broth microdilution method; assay type: functional; conditions: ATCC 90112, 48 h; method in brief: as §2
[6] = system: Cryptococcus neoformans; experiment: Antimicrobial activity against Cryptococcus neoformans L1 after 48 hrs by broth microdilution method; assay type: functional; conditions: L1, 48 h; method in brief: as §2
[7] = system: Debaryomyces hansenii; experiment: Antimicrobial activity against Candida famata SA550 after 48 hrs by broth microdilution method; assay type: functional; conditions: SA550, 48 h; method in brief: as §2
[8] = system: Candida albicans; experiment: Antimicrobial activity against Candida albicans L21 after 48 hrs by broth microdilution method; assay type: functional; conditions: L21, 48 h; method in brief: as §2
[9] = Toxicity in human RBCs assessed as induction of hemolysis at 20 uM relative to untreated control; assay type: cell-based, Erythrocyte; conditions: red blood cells (RBCs)
[10] = Toxicity in human RBCs assessed as induction of hemolysis at 100 uM relative to untreated control; assay type: cell-based; conditions: erythrocyte
Method in brief: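 Erythrocytes taken from fresh human blood anticoagulated with citrate-dextrose. A 0.5% (v/v) suspension in 10 mM phosphate buffer pH 7.4 with 139 mM NaCl was incubated with 100 µM cyclopeptoid for 60 min at 37 °C. Reaction stopped with cold buffer, centrifuged at 10,000g for 1 min, and the supernatant collected.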

[11] = system: Candida albicans; experiment: Membrane permeabilizing effect in Candida albicans ATCC 90029 assessed as propidium iodide uptake at 100 uM after 120 mins by flow cytometry; assay type: functional, organism-based
Method in brief: (§3)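 Candida subcultured on Sabouraud agar, diluted in RPMI-1640 to 1 × 10⁵ cells/mL and incubated with peptoid at 30 °C for various times. Propidium iodide (final 10 µg/mL) added, 4 min at 30 °C, then flow cytometry with ≥10,000 events. Read-out is % PI-positive cells, background (no peptoid) subtracted; triplicates, mean ± SD.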

[12] = system: Candida albicans; experiment: Membrane permeabilizing effect in Candida albicans ATCC 90029 assessed as propidium iodide uptake at 100 uM after 120 to 240 mins by flow cytometry; assay type: functional; method in brief: as §3
[13] = system: Staphylococcus aureus; experiment: Membrane permeabilizing effect in Staphylococcus aureus ATCC 25923 assessed as propidium iodide uptake at 250 uM after 60 mins by flow cytometry; assay type: functional
Method in brief: (§4)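 Log-phase bacteria at 1 × 10⁶ cells/mL in MH broth incubated with peptoid at 37 °C for various times. Propidium iodide (final 10 µg/mL) added, 4 min at 37 °C, then flow cytometry with ≥10,000 events. Read-out is % PI-positive cells, background (no peptoid) subtracted; triplicates, mean ± SD.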

[14] = system: Escherichia coli; experiment: Membrane permeabilizing effect in Escherichia coli ATCC 25922 assessed as propidium iodide uptake at 250 uM after 180 mins by flow cytometry; assay type: functional, organism-based; method in brief: as §4
[15] = system: Candida albicans; experiment: Membrane permeabilizing effect in Candida albicans ATCC 90029 assessed as propidium iodide uptake at 250 uM after 30 to 240 mins by flow cytometry; assay type: functional, organism-based; method in brief: as §3

- MIC [1]: > 1000 µM
- MIC [2]: > 1000 µM
- MIC [3]: > 1000 µM
- MIC [4]: > 1000 µM
- MIC [5]: > 1000 µM
- MIC [6]: > 1000 µM
- MIC [8]: > 1000 µM
SMILES: O=C1CN(CCOCc2ccccc2)C(=O)CN(CCOCc2ccccc2)C(=O)CN(CCOCc2ccccc2)C(=O)CN(CCOCc2ccccc2)C(=O)CN(CCOCc2ccccc2)C(=O)CN1CCOCc1ccccc1

- MIC [1]: 465 µM (≈ 393 µg/mL)
- MIC [2]: 465 µM (≈ 393 µg/mL)
- MIC [3]: 465 µM (≈ 393 µg/mL)
- MIC [4]: 465 µM (≈ 393 µg/mL)
- MIC [5]: 232 µM (≈ 196 µg/mL)
- MIC [6]: 116 µM (≈ 98 µg/mL)
- MIC [8]: 232 µM (≈ 196 µg/mL)
SMILES: NCCCCN1CC(=O)N(Cc2ccccc2)CC(=O)N(Cc2ccccc2)CC(=O)N(CCCCN)CC(=O)N(Cc2ccccc2)CC(=O)N(Cc2ccccc2)CC1=O (cyclo([Nlys][Nphe][Nphe][Nlys][Nphe][Nphe]))

- MIC [1]: > 1000 µM
- MIC [2]: 12 µM
- MIC [3]: > 1000 µM
- MIC [4]: 786 µM
- MIC [5]: 47 µM
- MIC [6]: 99 µM
- MIC [7]: 12 µM
- MIC [8]: 12 µM
SMILES: NCCCCN1CC(=O)N(Cc2ccccc2)CC(=O)N(CCCCN)CC(=O)N(CCCCN)CC(=O)N(Cc2ccccc2)CC(=O)N(CCCCN)CC1=O.O=C(O)C(F)(F)F.O=C(O)C(F)(F)F.O=C(O)C(F)(F)F.O=C(O)C(F)(F)F (cyclo([Nlys][Nlys][Nphe][Nlys][Nlys][Nphe]))
- Activity [11]: Active
- Activity [12]: 50%
- Activity [10]: Non-toxic

- MIC [1]: > 792 µM
- MIC [2]: 196 µM (≈ 200 µg/mL)
- MIC [3]: 392 µM (≈ 400 µg/mL)
- MIC [4]: 392 µM (≈ 400 µg/mL)
- MIC [5]: 196 µM (≈ 200 µg/mL)
- MIC [6]: 98 µM (≈ 100 µg/mL)
- MIC [8]: 196 µM (≈ 200 µg/mL)
SMILES: NCCCCN1CC(=O)N(CCOCc2ccccc2)CC(=O)N(CCOCc2ccccc2)CC(=O)N(CCCCN)CC(=O)N(CCOCc2ccccc2)CC(=O)N(CCOCc2ccccc2)CC1=O

- MIC [1]: > 1000 µM
- MIC [2]: > 1000 µM
- MIC [3]: > 1000 µM
- MIC [4]: > 1000 µM
- MIC [5]: > 1000 µM
- MIC [6]: > 1000 µM
- MIC [8]: > 1000 µM
SMILES: O=C1CN(Cc2ccccc2)C(=O)CN(Cc2ccccc2)C(=O)CN(Cc2ccccc2)C(=O)CN(Cc2ccccc2)C(=O)CN(Cc2ccccc2)C(=O)CN1Cc1ccccc1

- MIC [1]: > 766 µM
- MIC [2]: 184 µM
- MIC [3]: 383 µM
- MIC [4]: 383 µM
- MIC [5]: 184 µM
- MIC [6]: 92 µM
- MIC [8]: 184 µM
SMILES: NCCCCN1CC(=O)N(CCOCc2ccccc2)CC(=O)N(CCCCN)CC(=O)N(CCOCc2ccccc2)CC(=O)N(CCCCN)CC(=O)N(CCOCc2ccccc2)CC1=O.O=C(O)C(F)(F)F.O=C(O)C(F)(F)F.O=C(O)C(F)(F)F
- Activity [13]: >40%
- Activity [14]: inactive
- Activity [15]: inactive

The remaining lines, values behind:

SMILES: NCCCCN(CC(=O)O)C(=O)CN(CCCCN)C(=O)CN(Cc1ccccc1)C(=O)CN(CCCCN)C(=O)CN(CCCCN)C(=O)CNCc1ccccc1
- MIC [1]: > 1000 µM
- MIC [2]: > 1000 µM
- MIC [3]: > 1000 µM
- MIC [4]: > 1000 µM
- MIC [5]: > 1000 µM
- MIC [6]: > 1000 µM
- MIC [7]: > 1000 µM
- MIC [8]: > 1000 µM

SMILES: CC[C@H](C)[C@H](NC(=O)CN)C(=O)NCC(=O)N[C@@H](C)C(=O)N[C@H](C(=O)N[C@@H](CC(C)C)C(=O)N[C@@H](CCCCN)C(=O)N[C@H](C(=O)N[C@@H](CC(C)C)C(=O)N[C@H](C(=O)N[C@H](C(=O)NCC(=O)N[C@@H](CC(C)C)C(=O)N1CCC[C@H]1C(=O)N[C@@H](C)C(=O)N[C@@H](CC(C)C)C(=O)N[C@H](C(=O)N[C@@H](CO)C(=O)N[C@@H](Cc1c[nH]c2ccccc12)C(=O)N[C@H](C(=O)N[C@@H](CCCCN)C(=O)N[C@@H](CCCNC(=N)N)C(=O)N[C@@H](CCCCN)C(=O)N[C@@H](CCCNC(=N)N)C(=O)N[C@@H](CCC(N)=O)C(=O)N[C@@H](CCC(N)=O)C(N)=O)[C@@H](C)CC)[C@@H](C)CC)[C@@H](C)O)[C@@H](C)O)C(C)C)C(C)C [MELITTIN]
- hemolysis at 20 µM [9]: > 90%

SMILES: NCCCCN(CC(=O)N(CC(=O)N(CC(=O)N(CCCCN)CC(=O)N(CC(=O)O)Cc1ccccc1)Cc1ccccc1)Cc1ccccc1)C(=O)CNCc1ccccc1 (H-[Nphe][Nlys][Nphe][Nphe][Nlys][Nphe]-OH)
- MIC [1]: > 1000 µM
- MIC [2]: > 1000 µM
- MIC [3]: > 1000 µM
- MIC [4]: > 1000 µM
- MIC [5]: > 1000 µM
- MIC [6]: 788 µM (≈ 680 µg/mL)
- MIC [8]: > 1000 µM

SMILES: NCCCCN1CC(=O)N(CCCCN)CC(=O)N(CCCCN)CC(=O)N(CCCCN)CC(=O)N(CCCCN)CC(=O)N(CCCCN)CC1=O.O=C(O)C(F)(F)F.O=C(O)C(F)(F)F.O=C(O)C(F)(F)F.O=C(O)C(F)(F)F.O=C(O)C(F)(F)F.O=C(O)C(F)(F)F
- MIC [1]: > 1000 µM
- MIC [2]: 10 µM
- MIC [3]: > 1000 µM
- MIC [4]: > 1000 µM
- MIC [5]: > 1000 µM
- MIC [6]: > 1000 µM
- Activity [10]: Non-toxic
- MIC [7]: 5 µM
- MIC [8]: 5 µM

SMILES: NCCCCN(CC(=O)N(CCOCc1ccccc1)CC(=O)N(CCOCc1ccccc1)CC(=O)N(CCCCN)CC(=O)N(CCOCc1ccccc1)CC(=O)O)C(=O)CNCCOCc1ccccc1
- MIC [1]: 720 µM (≈ 748 µg/mL)
- MIC [2]: 360 µM (≈ 374 µg/mL)
- MIC [3]: > 720 µM
- MIC [4]: 360 µM (≈ 374 µg/mL)
- MIC [5]: 180 µM (≈ 187 µg/mL)
- MIC [6]: 90 µM (≈ 93.5 µg/mL)
- MIC [8]: 360 µM (≈ 374 µg/mL)

SMILES: NCCCCNCC(=O)N(CCCCN)CC(=O)N(CCCCN)CC(=O)N(CCCCN)CC(=O)N(CCCCN)CC(=O)N(CCCCN)CC(=O)O
- MIC [1]: > 1000 µM
- MIC [2]: > 1000 µM
- MIC [3]: > 1000 µM
- MIC [4]: > 1000 µM
- MIC [5]: > 1000 µM
- MIC [6]: > 1000 µM
- MIC [7]: > 1000 µM
- MIC [8]: 500 µM (≈ 394 µg/mL)
